PP1 inh: PP1-alpha (human) inhibition in PP5 counter-screen; purified PP1alpha, OMFP fluorescence; inhibition, % at 6.7 µM; AID 2235; 320,000 tested, 0.9% active;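 active = inhibition above the mean inhibition of all tested compounds plus 3 SD, computed separately for each screening campaign, cut at about 15% in these data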
Target sequence (P62136 whole entry, looked up): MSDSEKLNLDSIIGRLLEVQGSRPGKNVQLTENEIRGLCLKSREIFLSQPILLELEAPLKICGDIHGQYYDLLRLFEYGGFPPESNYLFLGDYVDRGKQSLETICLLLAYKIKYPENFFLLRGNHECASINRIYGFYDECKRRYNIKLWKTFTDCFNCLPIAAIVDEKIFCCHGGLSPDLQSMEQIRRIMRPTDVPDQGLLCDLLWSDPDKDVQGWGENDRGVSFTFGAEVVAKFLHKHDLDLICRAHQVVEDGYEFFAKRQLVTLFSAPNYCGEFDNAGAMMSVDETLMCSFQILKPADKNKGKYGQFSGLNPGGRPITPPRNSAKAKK
ZTA DNA inh: ZTA (EBV) inhibition in EBNA-1 counter-screen | P03206 | ZTA-DNA binding, fluorescence polarization | inhibition, % at 11 µM | 320,000 tested, 0.15% active; in the data active = inhibition above about 33%
Target sequence (P03206 whole entry, looked up): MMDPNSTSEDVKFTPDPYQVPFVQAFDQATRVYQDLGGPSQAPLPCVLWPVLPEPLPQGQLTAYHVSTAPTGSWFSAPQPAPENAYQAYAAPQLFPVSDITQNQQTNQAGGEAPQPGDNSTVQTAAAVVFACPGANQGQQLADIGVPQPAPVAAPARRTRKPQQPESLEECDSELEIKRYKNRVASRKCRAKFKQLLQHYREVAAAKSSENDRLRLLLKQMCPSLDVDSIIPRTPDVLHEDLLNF
core dimer inh: blocks dimerization of HCV core protein; TR-FRET GST/Flag-core106 dimerization, 1536-well; 300,000 tested, 0.33% active; inhibition, % at 5 µM;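 active = inhibition above the mean of all tested compounds plus 3 SD, set per screening campaign, cut at about 45% in these data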
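Material: GST/Flag-tagged HCV core106 proteins. Incubation: 4 h, 22.5 °C incubation. Read-out basis: inhibition (%) from 671 over 617 nm ratio. Measured by: TR-FRET, excitation 340 nm, emission 617 and 671 nm.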
EBNA-1 inh: blocks EBNA-1 binding to DNA | EBNA-1 DNA binding, fluorescence polarization | inhibition, % at 14.8 µM | 300,000 tested, 0.34% active | AID 1950; in the data active = inhibition above about 28%
NS3 helicase inh: inhibitors of Hepatitis C virus NS3 helicase. NS3 helicase DNA unwinding, Cy5 molecular beacon fluorescence. inhibition, % at 10.9 µM. 290,000 tested, 0.56% active. AID 1800;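 active = inhibition above the mean of all tested compounds plus 3 SD, set per campaign, cut at about 35% in these data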;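 note: 0% = DMSO wells and 100% = thioflavine S control wells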
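System: Hepatitis C virus NS3 helicase domain fragment enzyme | Reagent: Annealed dual-labelled DNA beacon duplex, ATP-started | Compound dosing: 10.9 µM single point, 0.8% DMSO | Incubation: 1 h reaction at 25 °C, ATP-initiated | Technique: Cy5 fluorescence | Evaluation: Percent inhibition from t60/t0 fluorescence ratio | Benchmarks: Low DMSO, high thioflavine S at 110 µM | Replication: Singlicate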
PP1 confirm: confirmation of human PP1 phosphatase inhibitors | 1,900 tested, 52% active | AID 2358 | purified PP1alpha, OMFP substrate fluorescence | inhibition, % at 6.7 µM | shares compounds with PP1 inh;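 active = mean PP1 inhibition above a set limit taken from the earlier primary screen, cut at about 15% in these data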
PP5 inh counter: PP5 phosphatase inhibition, counter-screen for PP1 inhibitors; shares compounds with PP1 inh; purified PP5c, OMFP fluorescence; inhibition, % at 6.7 µM; 1,900 tested, 4% active; AID 2360;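 active = mean PP5 inhibition over triplicate wells above about 9.5% taken from the earlier PP1 screen, limit read from the data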
An asterisk follows results filed as active; . = not tested or not shown. Only some compounds are listed: those with a hit (about 1.9% of all), similar ones and a draw of the others.

SMILES	PP1 inh	ZTA DNA inh	core dimer inh	EBNA-1 inh	NS3 helicase inh	PP1 confirm	PP5 inh counter
c1ccc(CNc2nc(NCc3ccccc3)c3ccccc3n2)cc1	34*	2	-2	-8	-39	23*	2
CCOC(=O)CC1(NC(=O)C2CCC(=O)N(CCc3ccccc3)C2)CCCCC1 (stereo not given)	20*	21	2	-8	-11	0	2
CCCCCCN(C(=O)CCCCCN1C(=O)NC(c2cccc([N+](=O)[O-])c2)C(C(=O)OCc2ccccc2)=C1C)C(C(=O)NCCCC)c1ccc(OCC(=O)OC)c(C(=O)OC)c1 (stereo not given)	36*	-7	21	2	.	37*	5
O=C1N=C(N2CCN(c3cccc4ccccc34)CC2)S/C1=C/c1cccs1	24*	-17	67*	3	-6	19*	-3
CC(=O)Nc1cccc(NC(=O)c2cc(-c3cccnc3)nc3ccc(Br)cc23)c1	1	24	18	3	-15	.	.
CC(=O)c1ccc(N2CCN(C(=O)c3ccc(Cn4c(=S)[nH]c5ccc(N6CCOCC6)cc5c4=O)cc3)CC2)cc1	45*	-6	33	-2	27	29*	2
COc1cnc(-c2ccccn2)nc1Oc1ccc(Cl)c2ccccc12	50*	-1	2	-1	-9	43*	1
CC(=O)c1ccc(NC(=O)C2CCCNC2=O)cc1 (stereo not given)	22*	7	-2	2	-4	-2	-4
Cc1ccc(C(=O)c2oc3nc(C)cc(C)c3c2N)cc1	21*	15	0	12	-5	-4	-7
CCOC(=O)c1c(C)[nH]c(C(=O)OC/C(O)=C(\C#N)c2nc3ccccc3[nH]2)c1C	20*	11	4	-1	-4	10	1
N#CC1=C2N=C(N)c3ccccc3N2C2=C(C(=O)CCC2)C1c1ccccc1F (stereo not given)	1	-5	-5	-8	-6	.	.
COc1ccc(Cl)cc1Nc1nc2ccc(C)cc2n2cnnc12	0	9	12	4	1	.	.
Oc1cccc2ccc(/C=C/c3ccccc3Cl)nc12	19*	3	-13	-2	4	11	0
Cc1ccc(S(=O)(=O)CCC(=O)OCC(=O)c2ccc(F)cc2)cc1	31*	6	-3	-7	.	1	0
CCn1c(=O)c([N+](=O)[O-])c(NCC2CCCO2)c2ccccc21 (stereo not given)	-3	0	6	-7	8	.	.
CN(CC(=O)Nc1c(Cl)cccc1Cl)C(=O)c1ccc(-n2cncn2)c([N+](=O)[O-])c1	-6	-19	-2	-7	.	.	.
CC(OC(=O)CCC(=O)c1ccc(F)cc1)C(=O)NC1CCCCC1C (stereo not given)	-2	-5	2	2	-1	.	.
O=c1[nH]c(NNC(=S)NC2CCCCC2)nc2c1C1(CCCC1)Cc1ccccc1-2	19*	-12	3	13	21	0	-3
O=C(Nc1ccnn1C1CCN(C2CCCC2)CC1)c1ccccc1	-4	-16	2	-1	4	.	.
O=C(Nc1nnc(-c2cccs2)o1)c1cccc(Oc2ccccc2)c1	29*	1	24	-7	26	29*	-2
CCCOc1ccc(/C=N/Nc2cc(N3CCOCC3)ncn2)c(O)c1	27*	0	-6	-5	-6	23*	-6
C=CCOC(=O)C1=C(C)NC(SCC(=O)Nc2ccc(C)c(Cl)c2)=C(C#N)C1c1ccco1 (stereo not given)	19*	-8	6	13	5	7	2
CNc1c(-n2cc(C(=O)OC)c(C(=O)OC)c2C(=O)OC)c(=O)n(C)c(=O)n1C	9	-2	1	-13	13	.	.
CCCCN(CC)S(=O)(=O)c1ccc(C(=O)Nc2nnc(COC)o2)cc1	19*	-10	1	-4	6	6	-1
CCOC(=O)c1c(-c2ccccc2)c2cc(OC)ccc2n1CCCN(C)C	1	21	-15	-6	-60	.	.
SMILES	PP1 inh	ZTA DNA inh	core dimer inh	EBNA-1 inh	NS3 helicase inh	PP1 confirm	PP5 inh counter
CC1=NOC(=O)/C1=C/c1ccc(-c2ccc(Cl)cc2)o1	18*	0	16	-2	12	49*	-2
COc1ccccc1/C=C/c1ccc2cccc(O)c2n1	23*	-9	20	8	16	15	-1
O=C(CN1C(=O)NC2(CCCC2)C1=O)N1CCN(c2ccccc2O)CC1	18*	-6	-7	-4	.	-6	-3
CSc1nc(N)nc(SCC(=O)OC(C)C)c1C#N	11	-1	-2	-4	0	.	.
Cc1ccc(C(=O)OCC(=O)NC2CCCC2)cc1C	-2	-4	5	-5	-3	.	.
Cc1ccc(C(=O)NCc2ccncc2)cc1S(=O)(=O)N1CCCCC1	-2	-10	8	1	-6	.	.
O=C(Cc1ccc(Cl)cc1)Nc1ccc2oc(=O)ccc2c1	0	26	-2	6	3	.	.
CCCC1Nc2ccc(C(=O)O)cc2C2C=CCC12 (stereo not given)	2	25	-9	9	27	.	.
CCCN1C(=O)/C(=C/c2c(NCCCOCC)nc3c(C)cccn3c2=O)SC1=S	.	.	.	.	1	.	.
CC(/C=C1\SC(=S)N(CCC(=O)Nc2cccc(C(=O)O)c2)C1=O)=C\c1ccccc1	23*	21	14	12	-23	16*	3
O=C(CN1C(=O)COc2ccc(Cl)cc21)N1CCc2ccccc21	18*	12	-2	3	-3	11	-4
Cc1ccc(C)c(NC(=S)NCCSc2ccc(Cl)cc2)c1	3	-17	-6	-8	-15	.	.
CN(CCOc1ccccc1)CCOc1ccccc1	-5	-6	-21	-2	8	.	.
Cc1ccc(S(=O)(=O)NC(=O)c2cc(C)n(CCCN3CCOCC3)c2C)cc1	-1	0	1	-8	4	.	.
Cc1ccc2nc(-c3ccc(NC(=O)COC(=O)c4ccco4)cc3)sc2c1	3	19	-15	21	0	.	.
COc1ccc(Cl)cc1/C=C/c1ccc2cccc(O)c2n1	18*	-11	-10	-4	27	16*	-3
O=c1c(-c2c(O)cc(O)c3c(=O)cc(-c4ccc(O)cc4)oc23)c(-c2ccc(O)cc2)oc2cc(O)cc(O)c12	32*	9	24	10	.	16*	-2
Oc1ccc(/C=N\Nc2cc(N3CCOCC3)nc(N3CCOCC3)n2)c(O)c1	0	-11	-19	-3	-2	.	.
O=C1CCC/C(=N\NC(=O)c2ccc(CSc3cccc4cccnc34)cc2)C1	0	-13	9	7	1	.	.
